Data taken from ChEMBL document CHEMBL2412956, “Synthesis and biological activity evaluation of 5-pyrazoline substituted 4-thiazolidinones” (Eur J Med Chem, 2013).

How the values were obtained:
A498 = assay: Cytotoxicity against human A498 cells after 48 hrs by SRB assay; type: functional; settings: A498, 48 h
Procedure, shortened: (§1)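 This was the NCI 60-cell-line five-dose screen, using 10-fold dilutions from 100 to 0.01 μM and continuous 48-h exposure. Growth was read by sulforhodamine B protein staining relative to time-zero and untreated controls. […] Where an endpoint was not reached, the value was given as beyond the range tested.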

SR [1] = assay: Cytotoxicity against human SR cells after 48 hrs by SRB assay; type: functional
Procedure, shortened: (§2)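 NCI 60-cell-line panel, five 10-fold concentrations from 100 μM to 0.01 μM (10⁻⁴ to 10⁻⁸ M) with 48-h continuous exposure. Growth was read by SRB protein staining against time-zero and untreated controls. […] Values beyond the tested range are expressed as greater or less than the limit.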

K562 [2] = assay: Cytotoxicity against human K562 cells assessed as cell growth at 10 uM after 48 hrs by SRB assay relative to control; type: functional; settings: K562, 48 h, read-out: Activity
Procedure, shortened: (§3)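 This was the NCI primary screen, with compound added once at 10⁻⁵ M and cultures incubated for 48 h. The endpoint was sulforhodamine B protein staining. Results are expressed as percent growth of treated cells relative to untreated control cells.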

BT-549 [3] = assay: Cytotoxicity against human BT549 cells after 48 hrs by SRB assay; type: functional; settings: BT-549, 48 h; procedure, shortened: as §1
Hs-578T = assay: Cytotoxicity against human Hs578T cells assessed as cell growth at 10 uM after 48 hrs by SRB assay relative to control; type: functional; settings: read-out: Activity
Procedure, shortened: (§4)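 NCI 60-cell-line primary screen. Test agent added once at 10⁻⁵ M, cultures incubated 48 h, end point by sulforhodamine B protein staining read spectrophotometrically. Value is percent growth of treated cells relative to untreated control cells.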

OVCAR-3 = assay: Cytotoxicity against human OVCAR3 cells after 48 hrs by SRB assay; type: functional; settings: OVCAR-3, 48 h; procedure, shortened: as §1
SR [4] = assay: Cytotoxicity against human SR cells assessed as cell growth at 10 uM after 48 hrs by SRB assay relative to control; type: functional; settings: read-out: Activity
Procedure, shortened: (§5)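 Single-dose NCI screen: compound at 10⁻⁵ M added to tumor cell cultures and incubated for 48 h. The SRB protein-binding dye end point was read spectrophotometrically. Results are percent growth of treated cells relative to untreated controls.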

NCI-H522 = assay: Cytotoxicity against human NCI-H522 cells assessed as cell growth at 10 uM after 48 hrs by SRB assay relative to control; type: functional; settings: NCI-H522, 48 h, read-out: Activity; procedure, shortened: as §3
UACC-62 [5] = assay: Cytotoxicity against human UACC62 cells after 48 hrs by SRB assay; type: functional; settings: UACC-62, 48 h; procedure, shortened: as §2
SF-295 [6] = assay: Cytotoxicity against human SF295 cells after 48 hrs by SRB assay; type: functional; settings: SF-295, 48 h; procedure, shortened: as §1
NCI-H460 [7] = assay: Cytotoxicity against human NCI-H460 cells assessed as cell growth at 10 uM after 48 hrs by SRB assay relative to control; type: functional; settings: NCI-H460, 48 h, read-out: Activity; procedure, shortened: as §4
A549 [8] = assay: Cytotoxicity against human A549 cells after 48 hrs by SRB assay; type: functional; settings: A549, 48 h; procedure, shortened: as §1
HL-60(TB) [9] = assay: Cytotoxicity against human HL-60(TB) cells after 48 hrs by SRB assay; type: functional; settings: HL-60, 48 h; procedure, shortened: as §1
A549 [10] = assay: Cytotoxicity against human A549 cells assessed as cell growth at 10 uM after 48 hrs by SRB assay relative to control; type: functional; settings: A549, 48 h, read-out: Activity; procedure, shortened: as §3
UACC-62 [11] = assay: Cytotoxicity against human UACC62 cells assessed as cell growth at 10 uM after 48 hrs by SRB assay relative to control; type: functional; settings: UACC-62, 48 h, read-out: Activity; procedure, shortened: as §5
PC-3 [12] = assay: Cytotoxicity against human PC3 cells assessed as cell growth at 10 uM after 48 hrs by SRB assay relative to control; type: functional; settings: PC-3, 48 h, read-out: Activity; procedure, shortened: as §3
SF-295 [13] = assay: Cytotoxicity against human SF295 cells assessed as cell growth at 10 uM after 48 hrs by SRB assay relative to control; type: functional; settings: SF-295, 48 h, read-out: Activity; procedure, shortened: as §3
HL-60(TB) [14] = assay: Cytotoxicity against human HL-60(TB) cells assessed as cell growth at 10 uM after 48 hrs by SRB assay relative to control; type: functional; settings: HL-60, 48 h, read-out: Activity; procedure, shortened: as §3
[15] = Cytotoxicity against human Hs 578T cells after 48 hrs by SRB assay; type: functional; procedure, shortened: as §1
KM12 = assay: Cytotoxicity against human KM12 cells assessed as cell growth at 10 uM after 48 hrs by SRB assay relative to control; type: functional; settings: KM12, 48 h, read-out: Activity; procedure, shortened: as §3
SF-539 = assay: Cytotoxicity against human SF539 cells after 48 hrs by SRB assay; type: functional; settings: SF-539, 48 h; procedure, shortened: as §1
HOP-92 = assay: Cytotoxicity against human HOP92 cells after 48 hrs by SRB assay; type: functional; settings: HOP-92, 48 h; procedure, shortened: as §1
NCI-H322M = assay: Cytotoxicity against human NCI-H322M cells after 48 hrs by SRB assay; type: functional; procedure, shortened: as §1
Trypanosoma cruzi = assay: Antitrypanosomal activity against […] form of Trypanosoma cruzi Y infected in monkey […] cells assessed as parasite growth inhibition after 15 hrs by trypan blue staining-based hemocytometric analysis; type: functional, organism-based
MCF7 [16] = assay: Cytotoxicity against human MCF7 cells assessed as cell growth at 10 uM after 48 hrs by SRB assay relative to control; type: functional; settings: MCF7, 48 h, read-out: Activity; procedure, shortened: as §3
NCI-H460 [17] = assay: Cytotoxicity against human NCI-H460 cells after 48 hrs by SRB assay; type: functional; settings: NCI-H460, 48 h; procedure, shortened: as §1
PC-3 [18] = assay: Cytotoxicity against human PC3 cells after 48 hrs by SRB assay; type: functional; settings: PC-3, 48 h; procedure, shortened: as §1
U-251 = assay: Cytotoxicity against human U251 cells after 48 hrs by SRB assay; type: functional; settings: U-251, 48 h; procedure, shortened: as §2
DU-145 = assay: Cytotoxicity against human DU145 cells after 48 hrs by SRB assay; type: functional; settings: DU-145, 48 h; procedure, shortened: as §1
RPMI-8226 [19] = assay: Cytotoxicity against human RPMI8226 cells assessed as cell growth at 10 uM after 48 hrs by SRB assay relative to control; type: functional; settings: RPMI-8226, 48 h, read-out: Activity; procedure, shortened: as §3
MCF7 [20] = assay: Cytotoxicity against human MCF7 cells after 48 hrs by SRB assay; type: functional; settings: MCF7, 48 h; procedure, shortened: as §1
MDA-MB-435 [21] = assay: Cytotoxicity against human MDA-MB-435 cells assessed as cell growth at 10 uM after 48 hrs by SRB assay relative to control; type: functional; settings: MDA-MB-435, 48 h, read-out: Activity; procedure, shortened: as §3
BT-549 [22] = assay: Cytotoxicity against human BT549 cells assessed as cell growth at 10 uM after 48 hrs by SRB assay relative to control; type: functional; settings: BT-549, 48 h, read-out: Activity; procedure, shortened: as §4
T47D [23] = assay: Cytotoxicity against human T47D cells after 48 hrs by SRB assay; type: functional; procedure, shortened: as §2
MOLT-4 [24] = assay: Cytotoxicity against human MOLT4 cells after 48 hrs by SRB assay; type: functional; settings: MOLT-4, 48 h; procedure, shortened: as §1
MDA-MB-435 [25] = assay: Cytotoxicity against human MDA-MB-435 cells after 48 hrs by SRB assay; type: functional; settings: MDA-MB-435, 48 h; procedure, shortened: as §1
RPMI-8226 [26] = assay: Cytotoxicity against human RPMI8226 cells after 48 hrs by SRB assay; type: functional; settings: RPMI-8226, 48 h; procedure, shortened: as §1
T47D [27] = assay: Cytotoxicity against human T47D cells assessed as cell growth at 10 uM after 48 hrs by SRB assay relative to control; type: functional; settings: read-out: Activity; procedure, shortened: as §5
CCRF-CEM = assay: Cytotoxicity against human CCRF-CEM cells assessed as cell growth at 10 uM after 48 hrs by SRB assay relative to control; type: functional; settings: read-out: Activity; procedure, shortened: as §3
K562 [28] = assay: Cytotoxicity against human K562 cells after 48 hrs by SRB assay; type: functional; settings: K562, 48 h; procedure, shortened: as §1
MOLT-4 [29] = assay: Cytotoxicity against human MOLT4 cells assessed as cell growth at 10 uM after 48 hrs by SRB assay relative to control; type: functional; settings: MOLT-4, 48 h, read-out: Activity; procedure, shortened: as §3
HCT-116 = assay: Cytotoxicity against human HCT116 cells after 48 hrs by SRB assay; type: functional; settings: HCT-116, 48 h; procedure, shortened: as §1
HCT-15 = assay: Cytotoxicity against human HCT15 cells after 48 hrs by SRB assay; type: functional; settings: HCT-15, 48 h; procedure, shortened: as §1
SK-MEL-5 = assay: Cytotoxicity against human SK-MEL-5 cells after 48 hrs by SRB assay; type: functional; settings: SK-MEL-5, 48 h; procedure, shortened: as §2
OVCAR-4 = assay: Cytotoxicity against human OVCAR4 cells assessed as cell growth at 10 uM after 48 hrs by SRB assay relative to control; type: functional; settings: OVCAR-4, 48 h, read-out: Activity; procedure, shortened: as §3

For O=C1NC(=O)/C(=C/C(=O)N2N=C(c3ccc4ccccc4c3)CC2c2ccc(Cl)cc2)S1 (centres undefined), the GI50 (A498) was 1.41 µM, the TGI (A498) was 5.38 µM and the GI50 (SR [1]) was 1.98 µM. For the same compound, the TGI (SR [1]) was 5.92 µM, the growth at 10 µM (K562 [2]) was 24.6% and the GI50 (BT-549 [3]) was 2.16 µM. For the same compound, the TGI (BT-549 [3]) was 7.75 µM, the growth at 10 µM (Hs-578T) was 35.6% and the GI50 (OVCAR-3) was 2.9 µM. It also gave a TGI (OVCAR-3) of 10.6 µM, a growth at 10 µM (SR [4]) of 10.6% and a growth at 10 µM (NCI-H522) of 23.2%. The GI50 (UACC-62 [5]) was 2.66 µM, the TGI (UACC-62 [5]) was 12.8 µM and the GI50 (SF-295 [6]) was 2.45 µM. It also gave a TGI (SF-295 [6]) of 9.12 µM, a growth at 10 µM (NCI-H460 [7]) of 25.9% and a GI50 (A549 [8]) of 3.06 µM. It also gave a TGI (A549 [8]) of 100 µM, a GI50 (HL-60(TB) [9]) of 3.2 µM and a TGI (HL-60(TB) [9]) of 6.48 µM. The growth at 10 µM (A549 [10]) was 30%, the growth at 10 µM (UACC-62 [11]) was 32.8% and the growth at 10 µM (PC-3 [12]) was 36%. The growth at 10 µM (SF-295 [13]) was -5.27%, the growth at 10 µM (HL-60(TB) [14]) was 13.5% and the GI50 [15] was 1.94 µM. For the same compound, the TGI [15] was 8.26 µM, the growth at 10 µM (KM12) was 25.8% and the GI50 (SF-539) was 2.43 µM. It also gave a TGI (SF-539) of 5.79 µM, a GI50 (HOP-92) of 1.17 µM and a TGI (HOP-92) of 9.72 µM. It also gave a GI50 (NCI-H322M) of 2.89 µM, a TGI (NCI-H322M) of 100 µM and an IC50 (Trypanosoma cruzi) of 0.3 µM. For the same compound, the growth at 10 µM (MCF7 [16]) was 34.4%, the GI50 (NCI-H460 [17]) was 1.89 µM and the TGI (NCI-H460 [17]) was 4.7 µM. For the same compound, the GI50 (PC-3 [18]) was 4.94 µM, the TGI (PC-3 [18]) was 100 µM and the GI50 (U-251) was 2.58 µM. For the same compound, the TGI (U-251) was 13.2 µM, the GI50 (DU-145) was 4.27 µM and the TGI (DU-145) was 100 µM. It also gave a growth at 10 µM (RPMI-8226 [19]) of 2.48%, a GI50 (MCF7 [20]) of 2.53 µM and a TGI (MCF7 [20]) of 14.1 µM. It also gave a growth at 10 µM (MDA-MB-435 [21]) of 39.5%, a growth at 10 µM (BT-549 [22]) of 34.2% and a GI50 (T47D [23]) of 1.53 µM. For the same compound, the TGI (T47D [23]) was 9.4 µM, the GI50 (MOLT-4 [24]) was 1.64 µM and the GI50 (MDA-MB-435 [25]) was 2.7 µM. It also gave a TGI (MDA-MB-435 [25]) of 16.5 µM, a GI50 (RPMI-8226 [26]) of 1.97 µM and a TGI (RPMI-8226 [26]) of 5.88 µM. It also gave a growth at 10 µM (T47D [27]) of 39.3%, a growth at 10 µM (CCRF-CEM) of 16.7% and a GI50 (K562 [28]) of 1.9 µM. The TGI (K562 [28]) was 11.2 µM, the growth at 10 µM (MOLT-4 [29]) was 11.5% and the GI50 (HCT-116) was 3.01 µM. It also gave a TGI (HCT-116) of 13.9 µM, a GI50 (HCT-15) of 2.41 µM and a TGI (HCT-15) of 100 µM. It also gave a GI50 (SK-MEL-5) of 2.09 µM and a TGI (SK-MEL-5) of 22.5 µM.
COc1ccc(C2CC(c3ccc4ccccc4c3)=NN2C2SC(=O)N(CN3CCOCC3)C2=O)cc1 (centres undefined) showed a growth at 10 µM (OVCAR-4) of 67.5%.
